# Data as given in article PMC4857052 (Molecular pharmacology, 2012).
# Experiments:
# TbU1 = conditions: procyclic forms (PCF), NE = no effect on uptake at concentration indicated, ref De Koning and Jarvis (1998), Papageorgiou et al. (2005), Gudin et al. (2006), cited from earlier work; for Ki: read-out: Ki, U1
# [1] = test system: T. b. brucei bloodstream forms strain 427 WT; test: Alamar blue drug sensitivity assay, wild-type; assay type: cell-based, Trypanosoma brucei brucei; conditions: for effect on bloodstream trypanosomes (in words): Alamar blue viability assay; for EC50: Trypanosoma brucei, read-out: EC50, WT, Mean, Alamar blue assay, wild-type sensitive control strain
# How it was run: (§1)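 Bloodstream-form T. b. brucei s427 grown in HMI-9 with 10% FBS at 37°C under 5% CO2. Resistant lines were made by months of stepwise-increasing exposure to the analog, then cloned by limiting dilution. Viability was read by resazurin (Alamar blue) reduction. Thymidine rescue was tested by adding 100 μM thymidine.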
# TbU3 uracil transporter = test: [3H]-uracil transport in bloodstream forms; assay type: cell-based, Trypanosoma brucei brucei; conditions: read-out: Km, U3; bloodstream forms (BSF); Km of the permeant itself
# TbU3 = test: [3H]-2′deoxyuridine transport in bloodstream forms; assay type: cell-based, Trypanosoma brucei brucei
# [2] = test system: s427WT T. b. brucei bloodstream forms; test: Kinetic parameters of pyrimidine transport in wild-type bloodstream forms; assay type: cell-based, Trypanosoma brucei brucei; conditions: [3H]-permeant; strain s427WT
# How it was run: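 Log-phase cells were washed into HEPES/bicarbonate glucose buffer (pH 7.3) at 1 × 10^8/ml and mixed with an equal volume of [3H]-permeant, with or without unlabeled competitor, at ambient temperature. Uptake was stopped with ice-cold buffer containing saturating unlabeled permeant, then cells were spun through oil. Counts were corrected for nonspecific binding and Km, Vmax and Ki obtained by curve fitting. Runs were in triplicate. Thymidine: 10 μM label, 15 min. Orotic acid: 10 min.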
# [3] = test system: T. b. brucei bloodstream forms; test: Uptake of other radiolabeled pyrimidines by wild-type bloodstream forms; assay type: cell-based, Trypanosoma brucei brucei; conditions: over 15 min; 2.5 μM [3H]-2′-deoxycytidine, 0.25 μM [3H]-cytosine, 1 μM [3H]-thymine
# 5FURes T. b. brucei = test: Alamar blue drug sensitivity assay, 5FURes; assay type: cell-based, Trypanosoma brucei brucei; conditions: for EC50: Trypanosoma brucei, read-out: EC50, 5FURes, Mean; for RF, 5FURes: resistance factor: IC50(resistant clone)/IC50(WT)
# How it was run: as §1
# 5FOARes T. b. brucei = test: Alamar blue drug sensitivity assay, 5FOARes; assay type: cell-based, Trypanosoma brucei brucei; conditions: for EC50: Trypanosoma brucei, read-out: EC50, 5FOARes, Mean; for RF, 5FOARes: resistance factor: IC50(resistant clone)/IC50(WT)
# How it was run: as §1
# 5F-2′dURes T. b. brucei = test: Alamar blue drug sensitivity assay, 5F-2′dURes; assay type: cell-based, Trypanosoma brucei brucei; conditions: for EC50: Trypanosoma brucei, read-out: EC50, 5F-2′dURes, Mean; for RF, 5F-2′dURes: resistance factor: IC50(resistant clone)/IC50(WT)
# How it was run: as §1
# [4] = test system: TbT1 (P1-type nucleoside transporter); test: [3H]-thymidine transport in bloodstream forms; assay type: cell-based, Trypanosoma brucei brucei; conditions: bloodstream forms
# 5-FURes T. b. brucei = test: Pyrimidine transport in 5-FURes bloodstream forms; assay type: cell-based, Trypanosoma brucei brucei
smiles,measurement,setting,value
Cn1ccc(=O)[nH]c1=O [1-Methyluracil],"Ki, U1",TbU1,"NE, 10000"
Sc1ncccn1 [2-Mercaptopyrimidine],"Ki, U1",TbU1,"NE, 500"
O=c1nccc[nH]1 [2-Pyrimidone],Ki,TbU1,5400 ± 1300 µM
O=c1cc[nH]c(=S)[nH]1 [2-Thiouracil],Ki,TbU1,640 ± 110 µM
O=c1ccn([C@@H]2O[C@H](CO)[C@@H](O)[C@H]2O)c(=S)[nH]1 [2-thiouridine],effect on bloodstream trypanosomes (in words),[1],no effect up to at least 1 mM
"O=c1ccn([C@H]2CC[C@@H](CO)O2)c(=O)[nH]1 [2’,3′-dideoxyuridine, 2′,3′-dideoxyuridine]",effect on bloodstream trypanosomes (in words),[1],no effect up to at least 1 mM
"O=c1ccn([C@H]2C[C@H](O)[C@@H](CO)O2)c(=O)[nH]1 [2’Deoxyuridine, 2′-deoxyuridine]",Km,TbU3 uracil transporter,810 ± 130 µM
same,rate of [3H]-2′deoxyuridine uptake,TbU3; 0.5 μM [3H]-2′deoxyuridine,0.00045 pmol (10^7 cells)^−1s^−1
same,rate of [3H]-2′deoxyuridine transport,"TbU3; 5 μM [3H]-2′deoxyuridine, linear over 4 min",0.0051 ± 0.0003 pmol/10^7 cells/s
same,inhibition of [3H]-2′deoxyuridine transport by unlabeled 2′-deoxyuridine,"TbU3; 5 μM label, 2.5 mM unlabeled",76%
same,Km,[2],810 ± 310 µM
same,Vmax,[2],1.3 ± 0.7 pmol (10^7 cells)^−1s^−1
Nc1ccn([C@H]2C[C@H](O)[C@@H](CO)O2)c(=O)n1 [2′-deoxycytidine],accumulation of radiolabeled permeant (in words),[3],just detectable accumulation
O=C1C=CNC(=O)C1 [3-Deazauracil],Ki,TbU1,> 2500 µM
Cn1c(=O)cc[nH]c1=O [3-Methyluracil],Ki,TbU1,1620 ± 350 µM
Cc1cn([C@H]2CC[C@@H](CO)O2)c(=O)[nH]c1=O [3′-deoxythymidine],effect on bloodstream trypanosomes (in words),[1],no effect up to at least 1 mM
O=c1ccn([C@@H]2O[C@H](CO)C[C@H]2O)c(=O)[nH]1 [3′-deoxyuridine],effect on bloodstream trypanosomes (in words),[1],no effect up to at least 1 mM
O=c1ccnc[nH]1 [4(3H)Pyrimidone],Ki,TbU1,1670 ± 180 µM
O=c1[nH]ccc(=S)[nH]1 [4-Thiouracil],Ki,TbU1,22 ± 7 µM
O=c1[nH]c(=S)ccn1[C@@H]1O[C@H](CO)[C@@H](O)[C@H]1O [4-thiouridine],effect on bloodstream trypanosomes (in words),[1],no effect up to at least 1 mM
"O=C1CCNC(=O)N1 [5,6-Dihydrouracil]",Ki,TbU1,830 ± 200 µM
O=c1[nH]cc(Cl)c(=O)[nH]1 [5-Chlorouracil],Ki,TbU1,900 ± 140 µM
"O=C(O)c1[nH]c(=O)[nH]c(=O)c1F [5-Fluoroorotic acid, 5-fluoroorotic acid]",EC50,[1],14.1 µM
same,EC50,5FURes T. b. brucei,98 µM
same,"RF, 5FURes",5FURes T. b. brucei,6.9
same,EC50,5FOARes T. b. brucei,1180 µM
same,"RF, 5FOARes",5FOARes T. b. brucei,83
same,EC50,5F-2′dURes T. b. brucei,13.3 µM
same,"RF, 5F-2′dURes",5F-2′dURes T. b. brucei,0.94
"O=c1[nH]cc(F)c(=O)[nH]1 [5-Fluorouracil, 5-fluorouracil]",effect on [3H]-thymidine transport (in words),[4],little or no effect
same,reduction of [3H]-5-FU transport in 5-FURes relative to wild-type,"5-FURes T. b. brucei; 0.5 μM [3H]-5-FU, n = 3",76% ± 6
same,Km,"5-FURes T. b. brucei; [3H]-permeant, strain 5-FURes",2.3 ± 0.4 µM
same,Km,[2],2.5 ± 0.01 µM
same,Vmax,[2],0.27 ± 0.02 pmol (10^7 cells)^−1s^−1
same,EC50,[1],35.9 µM
same,EC50,5FURes T. b. brucei,4710 µM
same,"RF, 5FURes",5FURes T. b. brucei,131
same,EC50,5FOARes T. b. brucei,448 µM
same,"RF, 5FOARes",5FOARes T. b. brucei,13
same,EC50,5F-2′dURes T. b. brucei,76.1 µM
same,"RF, 5F-2′dURes",5F-2′dURes T. b. brucei,2.1
same,Ki,TbU1,3 ± 0.8 µM
O=c1[nH]cc([N+](=O)[O-])c(=O)[nH]1 [5-Nitrouracil],"Ki, U1",TbU1,"NE, 1000"
